Compounds with a hit are over-represented: about 2.1% of the library has one in this group of screens.
RBBP9 inh = human RBBP9 inhibitors, primary screen, biochemical, fluorescence polarization, FP-Rh probe, HTS | Serine hydrolase RBBP9 (Homo sapiens), O75884 | recombinant RBBP9 | inhibition, % at 7.94 µM | 220,000 compounds, 0.2% hits;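 active = inhibition above the campaign mean of all tested compounds plus 3 SD, cut at about 14% in these data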;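 note: plate controls were DMSO wells with RBBP9 for no effect and wells lacking RBBP9 protein for full effect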
Target sequence (O75884 whole entry, looked up): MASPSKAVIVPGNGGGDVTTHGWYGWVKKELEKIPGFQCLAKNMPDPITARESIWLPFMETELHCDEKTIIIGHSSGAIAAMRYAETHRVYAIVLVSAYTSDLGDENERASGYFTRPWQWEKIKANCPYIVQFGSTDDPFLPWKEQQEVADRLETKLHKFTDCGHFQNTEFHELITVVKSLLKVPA
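Material: RBBP9 protein. Amount: RBBP9 at 2.5 µM in dispensed solution, before mixing. Schedule: 30 min then 45 min, 25 °C. Medium: Tris buffer pH 8.0, NaCl, Pluronic. Measured by: fluorescence polarization. Measure: percent inhibition from mP, scaled between DMSO and no-protein wells. Replication: one well per compound.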
L929 necroptosis = inhibitors of zVAD-triggered necroptosis, primary screen, L929 cells; L929 zVAD necroptosis rescue, ATP luminescence, 24 h; with zVAD 60 µM; 220,000 compounds, 0.38% hits; viability rescue, % at 10 µM;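 active = activation, scaled between plate controls, above about 75%, limit read from the data; inactive = activation under that limit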;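 note: 0% = zVAD with DMSO and 100% = DMSO alone without zVAD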
Wee1 degr inh = Wee1 degradation inhibitors, primary screen, cell-based, HeLa, Wee1K328M-luciferase, luminescence. Wee1-like protein kinase (Homo sapiens), P30291. HeLa Luc-Wee1K328M stability; 100% = proteasome inhibitor MG132 effect. reporter increase, % at 5 µM. 220,000 compounds, 1.2% hits;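 active = activation above the mean of all tested compounds plus 3 SD, set per screening run, cut at about 8.8% in these data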;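 note: cells exposed to compound for 20 h before luminescence read; 0% = DMSO alone and 100% = MG132 at 30 µM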
TNF necrop inh = inhibitors of TNF-alpha triggered necroptosis, primary screen, cell-based, Jurkat FADD-/-, single concentration. Jurkat FADD-/- TNF necroptosis rescue, ATP luminescence, 24 h; 0 = TNF only, 100 = no-TNF cells. activation (protection from cell death), % at 10 µM. 220,000 compounds, 0.068% hits. AID 463075, 2010;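 active = activation, meaning protection from cell death, of at least 50% relative to plate controls; inactive = activation below 50%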;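 note: necroptosis triggered by 40 ng/mL TNF-alpha added together with compound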
Pf gametocyte = late stage P. falciparum gametocyte viability inhibitors, primary screen, ATP luminescence, HTS; P. falciparum stage V gametocytes, 24 h; inhibition, % at 10.9 µM; 150,000 compounds, 0.065% hits; AID 743093, 2013;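 active = inhibition above the mean plus 3 SD of compounds within the control limits, set per campaign, cut at about 38% in these data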;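 note: 0% = DMSO wells and 100% = medium only without gametocytes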
m-calpain inh = inhibitors of pig calpain II, primary screen, biochemical, fluorogenic peptide substrate, 1536-well | purified calpain II, 30 min | inhibition, % at 16 µM | 220,000 compounds, 0.37% hits | AID 1236, 2008;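 active = inhibition above about 50%, limit read from the data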
An asterisk follows results filed as active; i = inactive; nt = not tested or not shown.

SMILES	RBBP9 inh	L929 necroptosis	Wee1 degr inh	TNF necrop inh	Pf gametocyte	m-calpain inh
O=C1NCCn2ccc(=O)cc21	5	1	13*	2	-10	-12
O=S(=O)(c1cccc2cccnc12)N1CCN(c2ccc(F)cc2)CC1	-2	4	1	56*	nt	-19
Clc1cccc(Cl)c1Cn1ccc(C2CC2)n1	5	2	-2	97*	4	13
Cc1ccc(C(C(=O)NC2CCCC2)N(C(=O)Cc2cccs2)c2ccc(C)c(C)c2)o1 (stereo not drawn)	-1	0	1	-3	nt	63*
CCOC(=O)C1=c2/c(=C/c3ccccc3OC)c(N)c(C#N)n2C(=O)C(c2ccccc2OC)S1 (stereo not drawn)	1	0	8	0	nt	30
CC1(C)CC(=O)C2=C(C1)c1c(ccc3ccccc13)NC2c1cc([N+](=O)[O-])cc([N+](=O)[O-])c1O (stereo not drawn)	0	29	0	3	10	-117
CCCc1nn(C)c(C(=O)Nc2cccc(Cl)c2)c1Cl	-7	1	-2	1	-18	14
O=C(O)c1ccc(N=Cc2c(O)ccc3oc4c(c23)CCCC4)cc1	-6	1	-3	-17	-10	17
N#CCC(=O)Nc1ccc(C(=O)OCC(=O)Nc2ccccc2Sc2ccccc2)cc1	-9	42	1	0	40*	-136
CC(C)(C)NC(=O)CSc1nc2ccccc2c(=O)[nH]1	-7	0	9.6*	1	-2	-20
Cc1noc(C)c1COc1ccc(C(=O)OCc2nnc(-c3ccc(Cl)cc3)o2)cc1	-2	0	-1	-5	nt	51*
CCOc1ccc(-n2nc(C(=O)N3CCN(CC)CC3)c3ccccc3c2=O)cc1	-2	0	9.6*	-2	nt	-28
COc1ccc(N(CC2CO2)S(=O)(=O)c2ccccc2)cc1 (stereo not drawn)	-2	4	-2	-2	nt	-29
C=CCOc1ccc(C=Nc2ccc(C)c(Cl)c2)c(O)c1	-7	0	-3	1	4	9
COc1ccc(-c2csc(Nc3ccc(C)cn3)n2)cc1	-5	2	9.6*	0	15	-6
O=C1NC(=S)S/C1=C\c1cc2ccccc2nc1N1CCCCC1	-9	4	-3	-1	11	56*
O=S(=O)(c1ccccc1S(=O)(=O)N1CCCCC1)N1CCCCC1	2	0	9.1*	0	nt	17
COCCCNC(=O)Nc1ccc(F)cc1F	0	0	-2	-1	nt	-11
COC(=O)[C@H](Cc1ccccc1)NC(=O)O[C@H]1C(=O)c2ccc(OC)cc2O[C@@H]1c1ccc2c(c1)OCO2	-8	4	-2	2	nt	-103
Cc1ccc(NCN2C(=O)c3ccccc3C2=O)c(C)c1	-3	0	0	-15	-2	20
CCCc1c(C)[nH]c2ccc(NC(C)=O)cc2c1=O	4	0	8.9*	-1	nt	-23
CCn1c(COc2ccccc2C)nnc1SCC(=O)CC(=O)Nc1ccccc1	-8	0	12*	-1	-18	-27
Cc1onc(-c2ccccc2)c1C(=O)N1CCCN(C(=O)c2c(-c3ccccc3)noc2C)CC1	-1	0	0	0	-24	-38
CCOC(=O)N1CCN(C(=O)c2cc3c(s2)-c2ccc(Cl)cc2S(=O)(=O)C3)CC1	4	1	10*	-2	4	-13
c1ccc(CCNc2ncnc3scc(C4COc5ccccc5O4)c23)cc1 (stereo not drawn)	-10	0	2	-3	-11	60*
SMILES	RBBP9 inh	L929 necroptosis	Wee1 degr inh	TNF necrop inh	Pf gametocyte	m-calpain inh
O=C1CC(c2ccc(O)cc2)Oc2cc(O)cc(O)c21 (stereo not drawn)	2	3	-2	0	nt	10
O=C(O/N=C1\CCCCC1c1ccc([N+](=O)[O-])cc1[N+](=O)[O-])c1c(F)cccc1F (stereo not drawn)	-6	0	0	-3	-5	63*
NC(=O)c1ccsc1NC(=O)c1coc2ccccc2c1=O	-16	0	10*	-2	4	-11
Cc1ccc(OCc2n[nH]c(=S)n2C2CCCCC2)cc1	-4	-1	2	-1	-5	61*
COc1ccc(NC(=O)C2CC(=O)N/C(=N/N=C/c3ccco3)S2)cc1 (stereo not drawn)	-1	1	9.4*	2	-2	-16
COC(=O)c1ccc(COc2ncnc3sccc23)cc1	5	1	1	3	16	-15
COc1cc(C(=O)N(CCN(C)C)CC2CCCN(Cc3ccccc3F)C2)ccc1C (stereo not drawn)	nt	nt	nt	nt	12	nt
CCOc1ccc(S(=O)(=O)N2CCN(C)CC2)c(C)c1C	3	-1	-2	-1	7	18
Cc1cc(NC(=O)C(C)C)ncc1NC(=O)Cc1ccccc1	-8	3	10*	2	nt	-14
O=C(NC1CCCCC1)C12CC3CC(CC(Cl)(C3)C1)C2	-10	3	-3	0	nt	-16
O=[N+]([O-])c1ccccc1/C=C/C=N/n1c(-c2ccccc2F)n[nH]c1=S	-10	1	-1	-3	-1	20
Cn1cc(C(=O)NCc2cccs2)c(=O)c2cc(S(=O)(=O)N3CCCC3)ccc21	1	nt	1	0	-4	-2
O=C(C1=NN[C@@H]2C(=O)N(c3cccc(F)c3)C(=O)[C@H]12)c1ccc2ccccc2n1	-4	-1	5	0	-3	0
Cc1nn(C)c(C)c1/C=N/NC(=O)C(C)(C)Oc1ccc(Cl)cc1	-5	1	-2	2	nt	14
O=C(Nc1cc(=O)[nH]c2ncnn12)c1ccccc1F	7	1	9.4*	1	4	2
CC(=O)c1cccc(S(=O)(=O)NC2CC2)c1	-3	2	0	1	nt	1
COc1ccc(NC(=O)Nc2ccc(C)cc2OC(F)F)cc1OC	-2	0	3	-1	nt	53*
N/C(=N\OC(=O)CN1C(=O)c2ccccc2C1=O)c1ccc(Br)cc1	0	3	0	1	nt	27
CCOc1ccc(NC(=S)Nc2ccc3nsnc3c2)cc1	-1	1	3	0	13	3
O=C(Cn1ncc(Cl)c(Cl)c1=O)NC1CCS(=O)(=O)C1 (stereo not drawn)	-2	-1	9.5*	0	-6	-14
COc1ccc(/C=C(\C#N)C(=O)OCC(=O)NCc2ccc(Cl)cc2)cc1	-7	0	-1	1	nt	0
COC(=O)Nc1ccc(Cc2ccncc2)cc1	-5	0	-1	-1	-1	-2
Cc1cccc(Cn2c(=O)n(Cc3ccco3)c(=O)c3ccccc32)c1	-3	-1	10*	-2	-2	55*
